Test [1] can be described thus: S. cerevisiae growth inhibition in permissive medium (OD615), pilot counter-assay for S. cerevisiae lifespan shortening project, permissive growth control (AID 705;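 active = growth inhibition above 25% in both replicates, a cutoff set 3 SD above the mean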). The note with it: OD615, 24 h, at 10 µM, active compounds read high. A digest of the protocol: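 System – S. cerevisiae with engineered DeaD lifespan system · Buffer or medium – SC raffinose/galactose permissive medium · Schedule – cells pre-grown 4 h, then 24 h compound exposure, 30 °C humidified · Technique – culture turbidity as optical density at 615 nm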

The nature of test [2]: S. cerevisiae growth inhibition in restrictive medium, OD615, pilot screen, restrictive growth control, yeast lifespan reduction project (AID 706;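 active = growth inhibition above a set limit, 3 SD over mean compound inhibition, in both replicates, cut at about 43% in these data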;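 note: modified DeaD lifespan yeast strain shifted to restrictive glucose medium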). The following applies: OD615, 48 h, at 10 µM, active compounds read high. A digest of the protocol: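 Material: engineered S. cerevisiae DeaD strain / Medium: glucose-based CSMM-D restrictive medium / Compound: single dose of 10 µM compound final, 0.25% DMSO / Timing: 4 h pre-incubation, 48 h exposure at 30 °C / Technique: OD615 absorbance reading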

Test [3] in a line: doxorubicin toxicity protection in MRP-1 cells – H69AR cells, CellTiter-Glo, duplicate, MRP-1 activator project, pilot screen (AID 807;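 active = viability increase at or above a cutoff of the median across tested compounds plus 3 SD, cut at about 8.5% in these data, passing the limit was not always enough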;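 note: compound pretreatment 18-22 h then 72 h combined with doxorubicin; 0% = doxorubicin alone and 100% = vehicle without doxorubicin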). The note with it: H69AR viability with doxorubicin, CellTiter-Glo luminescence; at 10 µM; active compounds read high. In general terms: In ATP-based viability assays light output follows the ATP content of the culture.
Test [4] in a line: viability of HCT116 without oncogenic beta-catenin – human colon tumor cells, pilot screen (AID 823;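 active = cell viability at or below a set limit in both duplicate runs, the limit being the all-compound median minus 4 SD, cut at about 23% in these data, passing the limit was not always enough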;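 note: 0% = wells killed by 20 µM Hyamine and 100% = untreated DMSO cell wells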). The note with it: HCT116 beta-catenin knockout viability, CellTiter-Glo, 60 h; at 10 µM; active compounds read low.
A short description of test [5]: viability of PTEN-null HCT116 cells – cell-based, HCT116 clonal line, CellTiter-Glo, pilot screen (AID 824;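 active = viability at or below 27.92% in each of two runs, the all-compound median minus 4 SD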;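 note: 0% = 20 µM Hyamine control and 100% = vehicle cell control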). The following applies: HCT116 PTEN-deleted viability, 60 h, at 10 µM, active compounds read low.
Test [6] is described as follows: RAM pathway blockade in budding yeast – dse1pr::URA3 reporter, 5-FOA selection, pilot screen (AID 869;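 active = inhibition over a set limit, the all-compound mean plus 3 SD, in both replicate runs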;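 note: 0% = DMSO wells with no growth and 100% = 10 µM 1-NA-PP1 with full growth; RAM network block rescues cells from 5-FOA so hits raise OD615 growth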). The note with it: S. cerevisiae dse1pr::URA3 5-FOA growth, OD615, 2 d; at 10 µM; active compounds read high; strain carries analog-sensitive mutant Cbk1 kinase.
Test [7] is described as follows: RAM signaling pathway blockade in yeast – S. cerevisiae, Pdr1DBD-CYC8 efflux-inhibited sensitized strain, primary screen (AID 1298).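 Note: 0% = DMSO untreated cells without growth and 100% = 10 µM 1-NA-PP1 full growth; higher means more yeast growth rescued from 5-FOA killing.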 The note with it: S. cerevisiae cbk1-as DSE1-URA3 strain, 5-FOA growth OD615, 2 d; at 50 µM; active compounds read high.

Consider 18 compounds from PubChem BioAssay.

The structures appear in SMILES notation. A number with no mark means an inactive call. Results filed as inconclusive are left out. Active and inactive are the calls of the source.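 Rule for the calls, unless noted: active = RAM network inhibition above 8.4% in each of two replicates, 3 SD over the compound average; inconclusive = above 8.4% inhibition in only one replicate; inactive = 8.4% inhibition or less in each replicate.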

Take `O=C(NCCc1csc(-c2cccnc2)n1)c1ccc(Br)o1`: the growth inhibition in test [1] is 1.56%; in test [2], 10.1%. In addition, in test [3], the viability increase was -2.6%. Besides, the results for the viability in test [4] and in test [5] were 107% and 97.3%, respectively. Moreover, in test [6], the inhibition was 0%. Moreover, in test [7], the RAM network inhibition is 2.18%.
`O=C(Nc1c(C(=O)N2CCCCC2)cnn1-c1ccccc1)c1ccco1`: the growth inhibition is -2.23% in test [1] and -5.33% in test [2]. The viability increase in test [3] was -0.92%. Further, the viability in test [4] is 95.2%; in test [5] it was 95.5%. Besides, the inhibition in test [6] is 1.14%. In addition, the RAM network inhibition in test [7] was 0.25%.
Take `COc1ccc(OC)c(NC2c3ccccc3C(=O)N2Cc2ccc3c(c2)OCO3)c1` (stereo unspecified): the growth inhibition in test [1] was -0.33%; in test [2], -3.93%. Besides, the viability increase in test [3] is -0.47%. The viability was 98% in test [4] and 90% in test [5]. Also, the inhibition in test [6] is 0.2%. In addition, the RAM network inhibition in test [7] is 5.4%.
Take `C1CCc2c(nc3nnnn3c2N2CCOCC2)C1`: the growth inhibition in test [1] is -0.9%; in test [2], 3.85%. In test [3], the viability increase is 1.82%. In addition, the figures for the viability in test [4] and in test [5] were 107% and 98.4%, respectively. Moreover, the inhibition in test [6] is 1.07%. In addition, the RAM network inhibition in test [7] was 5.8%.
With `O=C(Nc1ccccc1C(=O)NCc1ccco1)NC1CCCCC1`, the growth inhibition in test [1] is -5.4%; in test [2], 6.01%. Also, the viability increase in test [3] is -3.58%. The viability is 93.1% in test [4] and 92.8% in test [5]. Further, in test [6], the inhibition was 0.79%. Moreover, the RAM network inhibition in test [7] was 0.59%.
On to `O=C(NC1CCCC1)C(c1ccc(Cl)cc1)N1CCOCC1` (stereo unspecified), for which the figures for the growth inhibition in test [1] and in test [2] were -10.9% and -6.79%, respectively. The viability increase in test [3] was 1.37%. Moreover, the viability in test [4] is 98.8%; in test [5], 93%. Further, the inhibition in test [6] was 1.98%. Besides, the RAM network inhibition in test [7] is 2.55%.
Turning to `CSc1ccccc1NC(=O)c1onc(C)c1Cl`, the growth inhibition in test [1] was -5.06%; in test [2], 10.3%. Further, the viability increase in test [3] was -1.83%. Also, the viability in test [4] was 95.6%; in test [5], 93.2%. In test [6], the inhibition is 1.33%. In addition, in test [7], the RAM network inhibition was 1.54%.
With `CSc1nc(C)cc(SCCO)n1`, the figures for the growth inhibition in test [1] and in test [2] were -3.2% and 8.15%, respectively. Further, the viability increase in test [3] is -1.79%. The viability is 105% in test [4] and 102% in test [5]. In addition, the inhibition in test [6] was 0.695%. Moreover, the RAM network inhibition in test [7] was 0.46%.
Regarding `CC(=O)OC(/C(O)=C(\C#N)c1nc2ccccc2[nH]1)c1ccccc1` (stereo unspecified), the growth inhibition in test [1] was 0.55%; in test [2] it was 3.63%. Also, the viability increase in test [3] is -0.98%. The viability in test [4] is 59.6%; in test [5], 54.3%. For the same compound, the inhibition in test [6] is 1.63%. The RAM network inhibition in test [7] was 3.42%.
Turning to `O=C(CN(Cc1ccc(F)cc1)S(=O)(=O)c1ccccc1)N1CCCCC1`, the growth inhibition in test [1] was -9.46%; in test [2], -3.51%. For the same compound, the viability increase in test [3] is -2.51%. The viability in test [4] is 97.3%; in test [5], 89.8%. The inhibition in test [6] is 0.975%. Moreover, the RAM network inhibition in test [7] was 4.25%.
For `CCCCS(=O)(=O)/C=C\C=C/S(=O)(=O)CCCC`, the growth inhibition in test [1] was 14.9%; in test [2] it was 60% (active). In addition, the viability increase in test [3] was -7.95%. In addition, the viability in test [4] was 1.4% (active); in test [5], 1.36% (active). Besides, the inhibition in test [6] was -0.535%. Also, the RAM network inhibition in test [7] was -3.06%.
For the compound `CC(=O)c1ccc(NC(=O)C2CCC(C)(C(=O)O)C2(C)C)cc1` (stereo unspecified), the growth inhibition in test [1] was -7.29%; in test [2] it was -11.9%. In addition, in test [3], the viability increase is -0.27%. The viability in test [4] is 97.9%; in test [5], 106%. Besides, the inhibition in test [6] was 2.73%. For the same compound, the RAM network inhibition in test [7] was 3.04%.
`Cc1ccc(S(=O)(=O)N=C2SCCCS2)cc1`: the growth inhibition is -3.74% in test [1] and 6.67% in test [2]. Besides, in test [3], the viability increase is -2.68%. Further, the viability was 99.2% in test [4] and 99.5% in test [5]. The inhibition in test [6] is 1.31%. Further, the RAM network inhibition in test [7] was 2.39%.
As for `CCSCCOC(=O)C1=C(C)NC(=O)NC1c1cc(OC)ccc1OC` (stereo unspecified), the growth inhibition in test [1] was -4.26%; in test [2] it was 4.14%. In test [3], the viability increase is -1.14%. Further, the viability in test [4] was 86.9%; in test [5], 90.8%. In addition, the inhibition in test [6] was 1.79%. Further, in test [7], the RAM network inhibition was 2.39%.
`CCOC(=O)N1CCN(C(=O)c2cnn3ccccc23)CC1`: the growth inhibition is -9.02% in test [1] and -2.02% in test [2]. Moreover, the viability increase in test [3] is -1.3%. In addition, the viability is 103% in test [4] and 100% in test [5]. Besides, the inhibition in test [6] is 4.82%. In addition, the RAM network inhibition in test [7] is -1.68%.
On to `O=C(CSc1ccc2c(c1)OCCO2)NC(=O)NC1CCCC1`, for which the growth inhibition in test [1] was -2.04%; in test [2] it was 2.58%. The viability increase in test [3] was -1.38%. The viability in test [4] was 87.7%; in test [5], 91.3%. Also, the inhibition in test [6] is 0.535%. In addition, in test [7], the RAM network inhibition is -1.28%.
For the compound `Cc1ccc(-n2nc(C)c3c(C)c(CCC(=O)NCc4ccco4)c(C)nc32)cc1`, the growth inhibition in test [1] is -15%; in test [2], -9.24%. Moreover, the viability increase in test [3] is -3.52%. Further, the viability in test [4] was 84.7%; in test [5], 75.5%. Moreover, the inhibition in test [6] is 0.985%. The RAM network inhibition in test [7] was 4.13%.
Take `CCOC(=O)c1c(C)n(C)c2ccc(OCC(N)=O)cc12`: the growth inhibition was -3.96% in test [1] and -11% in test [2]. The viability increase in test [3] was -4.45%. Moreover, the viability is 100% in test [4] and 99.3% in test [5]. Further, the inhibition in test [6] is 1.96%. Further, the RAM network inhibition in test [7] is 6.79%.

The viability is a read-out of living cells in per cent, often relative to untreated cells. A word on the inhibition: it is the relative decrease from the control value, in per cent.
